Experimental findings from ChEMBL document CHEMBL4138048, “Synthesis of substituted 2H-benzo[e]indazole-9-carboxylate as a potent antihyperglycemic agent that may act through IRS-1, Akt and GSK-3β pathways” (Medchemcomm, 2017) are described below.

Structures are written as SMILES. Active and inactive are the calls of the source. The rule behind the calls is not given here.

In data set [1] the test system is Mus musculus. The data set is described as follows: Antihyperglycemic activity in db/db mouse assessed as reduction in fasting blood glucose level at 3 mg/kg, po qd for 15 days. The class given is functional. More on the design: scale not given: the % may be the effect or the level left. An outline of the steps: (§1)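 db/db mice given 3, 10 or 30 mg/kg orally once a day for 15 consecutive days, alongside vehicle controls. Serum triglyceride, total cholesterol, HDL-C and insulin measured, along with fasting blood glucose. Expressed as mean % change in 5 animals per group versus control.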

The subject of data set [2] is Mus musculus. The data set is described as follows: Antihyperglycemic activity in db/db mouse assessed as reduction in triglyceride level at 30 mg/kg, po qd for 15 days. More on the design: scale not given: the % may be the effect or the level left. The class given is functional. An outline of the steps:
as §1

The test system of data set [3] is Mus musculus. The data set is described as follows: Antihyperglycemic activity in db/db mouse assessed as reduction in serum insulin level at 3 to 30 mg/kg, po qd for 15 days. The class given is functional, organism-based. An outline of the steps:
as §1

In data set [4] the target is T1, Tyrosine-protein phosphatase non-receptor type 1 (Rattus norvegicus) (UniProt P20417).
T1 sequence (whole entry): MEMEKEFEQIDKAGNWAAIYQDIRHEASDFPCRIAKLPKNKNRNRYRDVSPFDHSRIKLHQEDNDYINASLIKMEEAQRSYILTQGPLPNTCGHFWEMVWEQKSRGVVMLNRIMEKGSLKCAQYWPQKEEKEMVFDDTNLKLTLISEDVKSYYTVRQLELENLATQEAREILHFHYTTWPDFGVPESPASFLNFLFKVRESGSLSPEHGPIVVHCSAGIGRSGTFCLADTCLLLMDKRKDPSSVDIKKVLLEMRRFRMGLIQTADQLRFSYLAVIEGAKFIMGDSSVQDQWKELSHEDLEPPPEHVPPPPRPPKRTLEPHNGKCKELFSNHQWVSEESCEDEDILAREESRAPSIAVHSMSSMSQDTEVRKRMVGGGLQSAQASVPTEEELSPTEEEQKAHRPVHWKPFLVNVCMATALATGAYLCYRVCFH
The experiment in a line: Inhibition of PTP1B in rat L6 cells assessed as increase in insulin-stimulated GSK3beta Ser9 phosphorylation at 10 to 25 uM pre-incubated for 16 hrs before insulin stimulation for 10 mins by Western blot method. The format is cell-based. An outline of the steps:
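L6 myotubes treated for 16 h with the compound at the indicated concentrations, then stimulated with insulin (100 nM) for 10 min. Cells lysed and analysed by western blot. Densitometry of p-IRS-1, p-AKT and p-GSK, each relative to its total form. Compared with control and with insulin-treated control.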
In general terms: Immunoblotting shows a protein as a band on a membrane.

Data set [5] concerns Mus musculus. The data set is described as follows: Antihyperglycemic activity in db/db mouse assessed as increase in HDL-C level at 10 mg/kg, po qd for 15 days. The format is functional. Put shortly: as §1
Data set [6] deals with L6. The experiment in a line: Stimulation of [3H]2-deoxyglucose uptake in rat L6 cells at 10 uM incubated for 16 hrs by scintillation counting method. The format is functional, cell-based. An outline of the steps: (§2)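 L6 myotubes incubated with the compound […]; insulin at 100 nM for 20 min served as the positive control. Uptake of ³H-2-deoxyglucose measured and expressed as fold stimulation relative to the control condition.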

For data set [7], the system named is Mus musculus. The data set is described as follows: Antihyperglycemic activity in db/db mouse assessed as improvement on glucose tolerance by measuring blood glucose AUC level at 3 mg/kg, po qd for 15 days by oral glucose tolerance test. The class given is functional. Put shortly:
(§3)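 db/db mice dosed orally once daily for 15 consecutive days at 3, 10 or 30 mg/kg, with vehicle controls and pioglitazone at 10 mg/kg. Oral glucose tolerance tests on day 10 and day 15. Overall improvement in glucose tolerance calculated against vehicle control. Mean % change in 5 animals per group.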

The subject of data set [8] is Mus musculus. The experiment in a line: Antihyperglycemic activity in db/db mouse assessed as improvement on glucose tolerance by measuring blood glucose AUC level at 3 to 30 mg/kg, po qd for 15 days by oral glucose tolerance test. The format is functional, organism-based. An outline of the steps:
as §3

In data set [9] the target is T2, Tyrosine-protein phosphatase non-receptor type 1 (Homo sapiens) (UniProt P18031).
T2 sequence (whole entry): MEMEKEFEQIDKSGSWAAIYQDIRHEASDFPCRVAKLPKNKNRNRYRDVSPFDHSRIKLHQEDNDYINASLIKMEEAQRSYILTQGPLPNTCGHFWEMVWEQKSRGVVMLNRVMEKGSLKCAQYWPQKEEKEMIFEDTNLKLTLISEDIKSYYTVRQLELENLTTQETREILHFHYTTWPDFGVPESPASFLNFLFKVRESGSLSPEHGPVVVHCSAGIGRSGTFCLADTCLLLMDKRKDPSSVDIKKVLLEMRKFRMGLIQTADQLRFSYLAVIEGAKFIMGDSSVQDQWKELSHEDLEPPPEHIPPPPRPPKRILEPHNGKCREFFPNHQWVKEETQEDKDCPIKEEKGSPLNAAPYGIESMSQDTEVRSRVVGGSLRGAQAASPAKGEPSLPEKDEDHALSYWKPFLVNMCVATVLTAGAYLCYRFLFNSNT
The experiment in a line: Inhibition of human recombinant PTP1B using IR5 insulin receptor-beta (1142 to 1153 residues, pY1146) substrate BY Malachite green dye based assay.

For data set [10], the system named is L6. The data set is described as follows: Stimulation of [3H]2-deoxyglucose uptake in rat L6 cells at 2.5 uM incubated for 16 hrs by scintillation counting method. The class given is functional, cell-based. An outline of the steps: as §2
The subject of data set [11] is Mus musculus. The data set is described as follows: Antihyperglycemic activity in db/db mouse assessed as improvement on glucose tolerance by measuring blood glucose AUC level at 3 to 30 mg/kg, po qd for 10 days by oral glucose tolerance test. The format is functional, organism-based. Put shortly:
as §3

Data set [12] deals with Mus musculus. The experiment in a line: Antihyperglycemic activity in db/db mouse assessed as reduction in insulin level at 10 mg/kg, po qd for 15 days. The class given is functional. More on the design: scale not given: the % may be the effect or the level left. An outline of the steps: as §1
Data set [13] deals with Mus musculus. The data set is described as follows: Antihyperglycemic activity in db/db mouse assessed as increase in HDL-C level at 30 mg/kg, po qd for 15 days. The class given is functional. Put shortly:
as §1

For data set [14], the system named is Mus musculus. The experiment in a line: Antihyperglycemic activity in db/db mouse assessed as reduction in fasting blood glucose level at 30 mg/kg, po qd for 15 days. The format is functional. Further details: scale not given: the % may be the effect or the level left. An outline of the steps: as §1
Data set [15] deals with Mus musculus. The data set is described as follows: Toxicity in db/db mouse assessed as effect on food intake level at 3 to 30 mg/kg, po qd for 15 days by oral glucose tolerance test. The following applies: in vivo, 360 h. The class given is organism-based.
Data set [16] has as its system Mus musculus. The data set is described as follows: Antihyperglycemic activity in db/db mouse assessed as reduction in cholesterol level at 10 mg/kg, po qd for 15 days. More on the design: scale not given: the % may be the effect or the level left. The format is functional. An outline of the steps: as §1
In data set [17] the test system is Mus musculus. The data set is described as follows: Antihyperglycemic activity in db/db mouse assessed as improvement on glucose tolerance by measuring blood glucose AUC level at 30 mg/kg, po qd for 15 days by oral glucose tolerance test. The format is functional. Put shortly: as §3
The test system of data set [18] is Mus musculus. The data set is described as follows: Antihyperglycemic activity in db/db mouse assessed as reduction in blood glucose level at 3 to 30 mg/kg, po qd for 15 days by oral glucose tolerance test. The class given is functional, organism-based. An outline of the steps:
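Type 2 diabetic db/db mice dosed orally once a day for 15 days at 3, 10 or 30 mg/kg, with pioglitazone at 10 mg/kg as standard. Blood glucose measured daily and profile compared with vehicle-treated animals. Mean % change in 5 animals per group.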

Data set [19] relates to Mus musculus. The data set is described as follows: Antihyperglycemic activity in db/db mouse assessed as reduction in triglyceride level at 3 mg/kg, po qd for 15 days. The format is functional. Further details: scale not given: the % may be the effect or the level left. Put shortly: as §1
Data set [20] concerns Mus musculus. The data set is described as follows: Antihyperglycemic activity in db/db mouse assessed as improvement on glucose tolerance by measuring blood glucose AUC level at 30 mg/kg, po qd for 10 days by oral glucose tolerance test. The format is functional. Put shortly: as §3

For the compound `COC(=O)c1c(SC)cc(-c2ccc(C)cc2)c2c1-c1cn(-c3ccccc3)nc1CC2`, the Activity in the data set on Mus musculus [1] is 10.1%; in the data set with Mus musculus [2], 18.2%; with Mus musculus [3], “Dose-dependent effect”; with Mus musculus [5], 10.9%; in the data set with Mus musculus [7], 13.2%; with Mus musculus [8], “Dose-dependent effect”. Besides, the Activity result in the data set with Mus musculus [11] was “Dose-dependent effect”; in the data set on Mus musculus [12], 17.7%; with Mus musculus [13], 20.5%; in the data set with Mus musculus [14], 31.9%; in the data set on Mus musculus [15], “Non-Toxic”; in the data set on Mus musculus [16] it was 15.3%. Further, the Activity with Mus musculus [17] was 31.6%; with Mus musculus [18], “Dose-dependent effect”; in the data set on Mus musculus [19], 8.98%; in the data set on Mus musculus [20], 25.7%. Moreover, the inhibition result in data set [4] was “Active”. Besides, the result with L6 [6] and with L6 [10] was Active. Also, the inhibition result in data set [9] is “Dose-dependent effect”.
